Bioassay records as filed in PubChem.
KCNQ1 act: human KCNQ1 channel potentiation or activation; P51787; CHO-K1 KCNQ1, thallium flux FluxOR fluorescence; hits give high values; B-score at 10 µM; actives 0.35% (n = 310,000); AID 2648;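 active = fluorescence ratio B-score, a plate-corrected score, at least three library SD, with initial intensity B-score within 5 SD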
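Assay system: CHO-K1 cells stably expressing KCNQ1; Medium: assay buffer with matched DMSO; Also added: K+/Tl+ depolarizing stimulus; Dosing: single dose; Timing: dye 90 min, compound 20 min, room temperature; Measured by: kinetic FluxOR thallium fluorescence, 10-s 1-Hz baseline, 110-s post-stimulus read; Read-out: peak-minus-minimum fluorescence over initial fluorescence, negative-control normalized, B-scored.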
KCNQ1 inh: human KCNQ1 channel inhibition; CHO-K1 KCNQ1, FluxOR thallium flux fluorescence; hits give high values; AID 2642; actives 1.3% (n = 310,000); P51787; B-score at 10 µM;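 active = compounds whose thallium flux B-score, printed positive for inhibition, exceeds three library SD while starting fluorescence stays within three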;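 note: channel opened by potassium depolarization with thallium stimulus after 20 min compound exposure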
KCNK3 inh: human KCNK3 channel inhibition, primary screen; actives 0.84% (n = 340,000); B-score at 10 µM; CHO-KCNK3 thallium flux, FluxOR fluorescence; hits give low values; O14649;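 active = B-score under library mean minus 4 SD, starting fluorescence ratio at most library mean plus 5 SD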;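 note: more negative B-score means stronger inhibition of thallium flux through KCNK3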
Kir21 inh: blocks the mouse Kir2.1 inward-rectifier potassium channel; HEK293-Kir2.1, FluxOR thallium flux fluorescence; hits give low values; B-score at 10 µM; actives 0.85% (n = 310,000);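 active = fluorescence ratio B-score at or below minus 3 SD of library scores, with starting-brightness B-score within 2 SD, cut at about -4.2 in these data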;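 note: channel flux triggered by added potassium and thallium sulfate stimulus; B-score of peak minus minimum fluorescence over baseline after thallium stimulus; more negative B-score means stronger Kir2.1 block with less thallium influx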
Target sequence (P35561 whole entry, looked up): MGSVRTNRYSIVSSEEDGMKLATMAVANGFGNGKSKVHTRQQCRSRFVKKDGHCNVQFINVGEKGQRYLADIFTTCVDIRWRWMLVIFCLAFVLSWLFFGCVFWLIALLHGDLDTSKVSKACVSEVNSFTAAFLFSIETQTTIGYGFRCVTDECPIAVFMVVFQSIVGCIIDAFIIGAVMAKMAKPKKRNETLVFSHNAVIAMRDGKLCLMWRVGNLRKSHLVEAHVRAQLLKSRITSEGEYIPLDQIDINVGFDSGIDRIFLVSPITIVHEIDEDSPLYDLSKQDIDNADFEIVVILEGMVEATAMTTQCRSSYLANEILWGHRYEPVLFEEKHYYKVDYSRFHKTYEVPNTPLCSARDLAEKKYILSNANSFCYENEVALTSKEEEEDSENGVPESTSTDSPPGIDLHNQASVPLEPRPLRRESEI
hERG rescue: hERG (human) protection from proarrhythmic block | actives 0.51% (n = 310,000) | CHO-hERG, FluxOR thallium flux, dofetilide IC70 present | Q12809 | activation (rescue from dofetilide block), less the hit threshold, % at 10 µM | AID 1511;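 active = activation above the mean of controls blocked by dofetilide plus 5 SD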;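 note: thallium influx through hERG after potassium depolarization seen as dye fluorescence rise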
KCNK9 block: blocks the human KCNK9 two-pore domain potassium channel. Q9NPC2. HEK293 KCNK9, FluxOR thallium flux fluorescence; hits give low values. B-score at 10 µM. actives 1.2% (n = 310,000). AID 488922;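 active = ratio B-score over 3 SD below the library mean, with starting fluorescence within 5 SD of its mean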;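 note: negative B-score means less thallium flux so channel inhibition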
* = called active by the depositor; i = inactive; x = no result given. A selection: hits, their analogues and other compounds. The true share with any hit is near 3.8%.

SMILES	KCNQ1 act	KCNQ1 inh	KCNK3 inh	Kir21 inh	hERG rescue	KCNK9 block
Cc1sc(NC(=O)c2ccco2)c(C(c2ccncc2)N2CCOCC2)c1C (stereo not drawn)	i	i	i	-0.46	-9	i
OC(c1ccccc1)(c1ccccc1)c1nccc2ccccc12	x	x	-10*	x	x	x
Cc1ccc(S(=O)(=O)NCC2CCC(C(=O)N3CCN(C)CC3)CC2)cc1 (stereo not drawn)	i	i	i	-0.43	-7	i
CC(=O)Nc1ccc(OCC(O)Cn2nc(C)nc2C)cc1 (stereo not drawn)	i	i	i	-0.26	5.5*	i
O=C(Cn1cnc2ccccc21)OCC(=O)N1CCCCC1	x	x	i	x	x	x
COC(=O)/C=C/S(=O)(=O)c1ccc(NC(C)=O)cc1	i	6*	i	-2.1	-21	i
CCOC(=O)CSc1nc2c(sc(=S)n2-c2ccc(CC)cc2)c(=O)[nH]1	i	6*	i	0.67	-14	i
Cc1ccccc1CN1C[C@@H]2C[C@@H](c3cn[nH]c3-c3ccc(F)cc3)N3CCC[C@@]23C1=O	i	i	i	0.5	-13	i
CCCc1[nH]nc2c1C(c1cccc(OC(=O)c3ccco3)c1)C(C#N)=C(N)O2 (stereo not drawn)	i	i	i	0.21	4.6*	i
COc1ccc(CCN(C)Cc2cccc3ccccc23)cc1OC	i	i	i	-1	-11	i
CC(C)Oc1ccc(CNC(=O)CC(c2ccccc2)c2cc(Cl)ccc2O)cc1 (stereo not drawn)	i	7*	i	0.16	-13	-7.3*
CCOC(=O)COc1ccc2ccccc2c1/C=C/[N+](=O)[O-]	i	i	i	-0.24	-23	i
COc1cccc(NC(=O)CSc2nnc(Cc3cccs3)n2-c2ccc(C)cc2)c1	i	i	i	0.01	-6	i
COc1ccc(OCC(O)CN2CCNCC2)cc1 (stereo not drawn)	i	i	i	0.1	-3	i
c1ccc(CN(Cc2cccs2)C(c2cccs2)c2nnnn2C2CCCC2)cc1 (stereo not drawn)	i	i	i	1.2	-7	-7.5*
CCOC(=O)C1=C(C)n2c(s/c(=C/c3cccc([N+](=O)[O-])c3)c2=O)=NC1c1ccc(O)c(OC)c1 (stereo not drawn)	i	6*	i	-0.2	-14	i
O=C(CN1CCOCC1)Nc1ccccc1Sc1ccccc1	i	i	i	-6.3*	-11	i
O=C(COC(=O)c1ccc(O)cc1)Nc1ccccc1[N+](=O)[O-]	i	i	i	-0.04	2	i
O=C(NC(=S)Nc1ccc(Br)cn1)c1cncc(Br)c1	i	i	i	-0.77	0	i
CCCc1ccc(S(=O)(=O)N(C)S(=O)(=O)c2ccc(F)cc2)cc1	i	i	i	0.31	-10	-6.7*
COC(=O)c1[nH]c2ccc(C)cc2c1NS(=O)(=O)c1ccc(F)c(C)c1	i	i	i	-0.21	-18	i
COC(=O)C1=C(C)N(CCc2ccc(OC)c(OC)c2)C(=O)/C1=C\c1ccc(O)cc1	i	i	i	0.95	-11	i
Cc1ccc(C2=NOC(=O)/C2=C\c2ccccc2)cc1	i	i	i	0.1	-6	i
Cc1cc(NC(=O)CSc2nc(C3CC3)nc3sc(C)c(C)c23)no1	9*	i	i	0.37	5.9*	i
Cc1sc(NC(=O)c2ccccc2)c(C(=O)NC(C)C)c1C	i	i	i	-1.2	-4	i
COc1ccccc1NCCC(=O)OCC(=O)NC1CCCCCC1	i	i	i	-7.7*	-4	i
CCCCCCCCCCC[N+](C)(C)CC/C=C1/c2ccccc2Sc2ccc(Cl)cc21	9*	i	i	-0.29	-11	i
Cc1ccc(NC(=O)C2CCN(S(=O)(=O)c3cc([N+](=O)[O-])ccc3Cl)CC2)nc1	x	x	i	x	x	x
O=C(NC(=S)Nc1ccc(Br)cn1)c1cccs1	13*	i	i	0.18	4	i
